Tests used:
Type in all cases: functional
Rattus norvegicus [1] = test: Percent increase in non-HDL-cholesterol in obese Zucker rats after 2 weeks of treatment at a dose of 0 mg/kg/day
Procedure, shortened: (§1)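 Female Zucker fatty rats [Crl:(Zuc)-faBR], 10–12 weeks, 400–500 g, acclimated 7 days on chow. Compound or vehicle (20% EtOH/80% PEG-200) given by daily oral gavage for 2 weeks, 0–100 mg/kg/day. After a 6 h fast, blood was taken before dosing, at 1 wk and at 2 wk. Serum lipids, NEFA and insulin (ELISA) were measured; glucose by glucometer. HDL/non-HDL-C came from Superose 6 gel-filtration profiles. Values are % change from pretreatment, mean ± SEM.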

Rattus norvegicus [2] = test: Percent decrease in HDL-cholesterol in obese Zucker rats after 2 weeks of treatment at a dose of 3 mg/kg/day; design: scale not given: the % may be the effect or the level left; procedure, shortened: as §1
Rattus norvegicus [3] = test: Percent increase in triglycerides in obese Zucker rats after 2 weeks of treatment at a dose of 0 mg/kg/day; procedure, shortened: as §1
Rattus norvegicus [4] = test: Percent decrease in HDL-cholesterol in obese Zucker rats after 2 weeks of treatment at a dose of 0 mg/kg/day; design: scale not given: the % may be the effect or the level left; procedure, shortened: as §1
Rattus norvegicus [5] = test: Percent increase in nonesterified fatty acids in obese Zucker rats after 2 weeks of treatment at a dose of 0 mg/kg/day; procedure, shortened: as §1
Rattus norvegicus [6] = test: Percent increase in HDL-cholesterol in obese Zucker rats after 2 weeks of treatment at a dose of 10 mg/kg/day; procedure, shortened: as §1
Rattus norvegicus [7] = test: Amount of non-HDL-cholesterol in obese Zucker rats at pre-treatment at a dose of 10 mg/kg/day
Procedure, shortened: (§2)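 Female obese Zucker fatty rats [Crl:(Zuc)-faBR], 10–12 weeks old (400–500 g), on chow. Compound in 20% EtOH/80% PEG-200 (v/v) given by daily oral gavage. After a 6-h fast, serum was taken before dosing and at 7 days (orbital plexus), and at 14 days (cardiac puncture). Lipoprotein cholesterol came from Superose 6HR gel-filtration profiles × serum total cholesterol. Mean ± SEM.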

Rattus norvegicus [8] = test: Percent increase in nonesterified fatty acids in obese Zucker rats after 2 weeks of treatment at a dose of 3 mg/kg/day; procedure, shortened: as §1
Rattus norvegicus [9] = test: Percent increase in triglycerides in obese Zucker rats after 1 week of treatment at a dose of 0 mg/kg/day; procedure, shortened: as §1
Rattus norvegicus [10] = test: Percent increase in HDL-cholesterol in obese Zucker rats after 1 week of treatment at a dose of 10 mg/kg/day; procedure, shortened: as §1
Rattus norvegicus [11] = test: Percent decrease in nonesterified fatty acids in obese Zucker rats after 1 week of treatment at a dose of 10 mg/kg/day; design: scale not given: the % may be the effect or the level left; procedure, shortened: as §1
Rattus norvegicus [12] = test: Percent decrease in triglycerides in obese Zucker rats after 1 week of treatment at a dose of 10 mg/kg/day; design: scale not given: the % may be the effect or the level left; procedure, shortened: as §1
Rattus norvegicus [13] = test: Percent decrease in nonesterified fatty acids in obese Zucker rats after 1 week of treatment at a dose of 30 mg/kg/day; design: scale not given: the % may be the effect or the level left; procedure, shortened: as §1
Rattus norvegicus [14] = test: Amount of non-HDL-cholesterol in obese Zucker rats after 1 week of treatment at a dose of 100 mg/kg/day
Procedure, shortened: (§3)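 Female Zucker fatty rats [Crl:(Zuc)-faBR], 10–12 weeks old (400–500 g), dosed once daily by oral gavage in 20% EtOH/80% PEG-200 (dose volume 0.25% of body weight). Rats were fasted 6 h and bled before dosing and at day 7 (orbital plexus), and at day 14 (cardiac puncture). Serum cholesterol fractions came from Superose 6 gel-filtration lipoprotein profiles (% peak area × serum total cholesterol). Values are mean ± SEM.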

Rattus norvegicus [15] = test: Amount of glucose in obese Zucker rats after 2 weeks of treatment at a dose of 10 mg/kg/day
Procedure, shortened: (§4)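 Female Zucker fatty rats [Crl:(Zuc)-faBR], 10–12 weeks old (400–500 g), gavaged daily with vehicle (20% EtOH/80% PEG-200, 0.25% of body weight) or compound. After a 6-h fast, blood glucose was read by glucometer from tail-prick blood of unanesthetized rats before dosing and after 1 and 2 weeks. Values are mean ± SEM.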

Rattus norvegicus [16] = test: Percent increase in nonesterified fatty acids in obese Zucker rats after 2 weeks of treatment at a dose of 100 mg/kg/day; procedure, shortened: as §1
Rattus norvegicus [17] = test: Amount of non-HDL-cholesterol in obese Zucker rats after 2 weeks of treatment at a dose of 3 mg/kg/day; procedure, shortened: as §2
Rattus norvegicus [18] = test: Percent increase in non-HDL-cholesterol in obese Zucker rats after 1 week of treatment at a dose of 0 mg/kg/day; procedure, shortened: as §1
Rattus norvegicus [19] = test: Percent decrease in non-HDL-cholesterol in obese Zucker rats after 2 weeks of treatment at a dose of 100 mg/kg/day; design: scale not given: the % may be the effect or the level left; procedure, shortened: as §1
Rattus norvegicus [20] = test: Percent decrease in insulin in obese Zucker rats after 2 weeks of treatment at a dose of 0 mg/kg/day; design: scale not given: the % may be the effect or the level left; procedure, shortened: as §1
Rattus norvegicus [21] = test: Amount of nonesterified fatty acids in obese Zucker rats after 2 weeks of treatment at a dose of 30 mg/kg/day
Procedure, shortened: (§5)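 Female Zucker fatty rats [Crl:(Zuc)-faBR], 10–12 weeks old (400–500 g), dosed once daily by oral gavage in 20% EtOH/80% PEG-200 for up to 14 days. After a 6-h fast, serum was taken pre-dose, at day 7 (orbital venous plexus, O2/CO2 anaesthesia) and at day 14 (cardiac puncture), stored at −80 °C, and assayed on a Hitachi 912 automatic analyzer. Mean ± SEM.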

Rattus norvegicus [22] = test: Percentage change of HDL cholesterol levels in obese female Zucker rats after 2 weeks of pre-treatment at a dose of 100 mg/kg/day
Procedure, shortened: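 Obese female Zucker fatty rats were gavaged once daily with 30 or 100 mg/kg/day in 20% EtOH/80% PEG-200 for 2 weeks. Sera were collected after a 6 h fast, before dosing, at 1 week (orbital plexus) and at 2 weeks (cardiac puncture). HDL-C was total cholesterol multiplied by HDL area fraction from gel-filtration lipoprotein profiles. Reported as % change from pretreatment ± SEM.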

Rattus norvegicus [23] = test: Amount of glucose in obese Zucker rats at pre-treatment at a dose of 30 mg/kg/day; procedure, shortened: as §4
Rattus norvegicus [24] = test: Amount of HDL-cholesterol in obese Zucker rats at pre-treatment at a dose of 0 mg/kg/day; procedure, shortened: as §3
Rattus norvegicus [25] = test: Amount of nonesterified fatty acids in obese Zucker rats after 1 week of treatment at a dose of 10 mg/kg/day; procedure, shortened: as §5
Rattus norvegicus [26] = test: Percent decrease in insulin in obese Zucker rats after 1 week of treatment at a dose of 10 mg/kg/day; design: scale not given: the % may be the effect or the level left; procedure, shortened: as §1
Rattus norvegicus [27] = test: Percent decrease in non-HDL-cholesterol in obese Zucker rats after 1 week of treatment at a dose of 100 mg/kg/day; design: scale not given: the % may be the effect or the level left; procedure, shortened: as §1
Rattus norvegicus [28] = test: Amount of nonesterified fatty acids in obese Zucker rats after 2 weeks of treatment at a dose of 100 mg/kg/day; procedure, shortened: as §5
Rattus norvegicus [29] = test: Percent increase in glucose in obese Zucker rats after 2 weeks of treatment at a dose of 3 mg/kg/day; procedure, shortened: as §1
Rattus norvegicus [30] = test: Percent increase in insulin in obese Zucker rats after 2 weeks of treatment at a dose of 30 mg/kg/day; procedure, shortened: as §1
Rattus norvegicus [31] = test: Percent decrease in triglycerides in obese Zucker rats after 2 weeks of treatment at a dose of 30 mg/kg/day; design: scale not given: the % may be the effect or the level left; procedure, shortened: as §1
Rattus norvegicus [32] = test: Percent increase in non-HDL-cholesterol in obese Zucker rats after 2 weeks of treatment at a dose of 10 mg/kg/day; procedure, shortened: as §1
Rattus norvegicus [33] = test: Percent decrease in insulin in obese Zucker rats after 1 week of treatment at a dose of 100 mg/kg/day; design: scale not given: the % may be the effect or the level left; procedure, shortened: as §1

SMILES | Activity (Rattus norvegicus [1]) [%] | Activity (Rattus norvegicus [3]) [%] | Activity (Rattus norvegicus [4]) [%] | Activity (Rattus norvegicus [6]) [%] | Activity (Rattus norvegicus [7]) [mg/dL] | Activity (Rattus norvegicus [9]) [%] | Activity (Rattus norvegicus [10]) [%] | Activity (Rattus norvegicus [11]) [%] | Activity (Rattus norvegicus [12]) [%] | Activity (Rattus norvegicus [13]) [%] | Activity (Rattus norvegicus [14]) [mg/dL] | Activity (Rattus norvegicus [15]) [mg/dL] | Activity (Rattus norvegicus [17]) [mg/dL] | Activity (Rattus norvegicus [18]) [%] | Activity (Rattus norvegicus [19]) [%] | further results
CC(C)(CO)CCCCC(=O)CCCCC(C)(C)CO | 20 | 18 | -15 | 15 | 25 | 19 | 13 | -18 | -23 | -21 | 23 | 110 | 22 | 44 |  | Activity (Rattus norvegicus [2]): -19%; Activity (Rattus norvegicus [5]): 33%; Activity (Rattus norvegicus [8]): 45%; Activity (Rattus norvegicus [16]): -33%
CC(C)(CCCCC(=O)CCCCC(C)(C)C(=O)O)C(=O)O |  |  |  |  | 40 |  |  |  |  | -29 | 18 | 113 | 24 |  | -29 | Activity (Rattus norvegicus [20]): -31%; Activity (Rattus norvegicus [21]): 1.1 mg/dL; Change (Rattus norvegicus [22]): 78%; Activity (Rattus norvegicus [23]): 103 mg/dL; Activity (Rattus norvegicus [24]): 39 mg/dL; Activity (Rattus norvegicus [25]): 0.92 mg/dL; Activity (Rattus norvegicus [26]): -27%; Activity (Rattus norvegicus [27]): -42%; Activity (Rattus norvegicus [28]): 0.66 mg/dL
CC(C)(CCCCCC(=O)CCCCCC(C)(C)C(=O)O)C(=O)O | 40 | 25 | -9 | 60 |  | 18 | 58 | -17 | -36 |  |  |  |  | 45 | -88 | Activity (Rattus norvegicus [29]): 8%; Activity (Rattus norvegicus [30]): -21%; Activity (Rattus norvegicus [31]): -52%; Activity (Rattus norvegicus [32]): 55%; Activity (Rattus norvegicus [33]): -46%

Source: ChEMBL document CHEMBL1137992, “Long hydrocarbon chain keto diols and diacids that favorably alter lipid disorders in vivo” (J Med Chem, 2004)
